In this data set the test system is MS2 coat protein. Description: apparent Kd, MS2 coat protein; higher = weaker binding; RNA-MaP array; FMN 200 µM where present. The procedure, abridged: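 In 100 mM Tris-HCl pH 7.5, 80 mM KCl, 4 mM MgCl2, BSA, DTT, yeast tRNA and Tween-20, SNAP-549-labelled MS2 coat protein was titrated from 0.7 or 1.5 nM, doubling to 3 µM, over designs transcribed by stalled E. coli RNA polymerase on Illumina sequencing-chip clusters. This was done first without ligand, then with ligand held constant. After green signal was normalised to red-channel RNA signal and control-cluster median Fmax, the apparent Kd was taken as the median of filtered per-cluster binding-curve fits.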

Where [1] appears, read: designed as: OFF switch for flavin mononucleotide, no ligand.
[2] abbreviates: ligand present: flavin mononucleotide, designed as: OFF switch for flavin mononucleotide.
The mark [3] stands for this setting: designed as: ON switch for flavin mononucleotide, no ligand.
[4] abbreviates: ligand present: flavin mononucleotide, designed as: ON switch for flavin mononucleotide.

The results in this text go back to the EternaBench riboswitch data.

Regarding “UAAAUAAGUGUGAGGAUAUGCUGGUCCUUGGAUCAGCAGAAGGCACAUGAGGAUCACCCAUGUAAUAUAUUUAU”, the “apparent Kd” value runs as follows: under setting [1], 85.2 nM; under setting [2], 316 nM.

As for “ACACAUGAGGAUCACCCAUGUAGCUGGCGUCUGCACCAGCCACAGGAUAUACGGCAACACAAGCCGUAGAAGGGUGAUAAACAC”, the “apparent Kd” value reads like this: under setting [3], 67.5 nM; under setting [4], 21.6 nM.

Consider “UUGGCUAAACCUCAGAGUACCACAUGAGGAUCACCCAUGUGGAGAAGGGACUUUGUACCGUUGAGUCAGGAUAUUCAUUGGGUA”, for which the “apparent Kd” value was determined as 5.17 nM under setting [1] and 7.35 nM under setting [2].

In the case of “UGGUACAUCAUAGGAUAUCGUGUGUAAACAUGAGGAUCACCCAUGUCAUACGAGAGUAUGUCGAUCGAGAAGGAUGAUGUACCU”, the “apparent Kd” value is, setting by setting: under setting [3], 31.2 nM; under setting [4], 17.2 nM.

For the sequence “AAGAAGGACGCAGGAUAUCCAGGACCUCCCGCAGGAGAAGGGCGAGACAUGUGGAUCACCCAGACAUGAGGAUCACCCAUGUAG”, the “apparent Kd” value under setting [1] was found to be 22.5 nM and the “apparent Kd” value under setting [2] worked out at 21 nM.

Turning to “AGAACAUGAGGAUCACCCAUGUAAAGAUCGGUCAAUAAGGGUGAGGAUAUGCUUAAAAUAAGGUAGCAGAAGGUACUUGGUGCA”, the “apparent Kd” value reads like this: under setting [3], 91.2 nM; under setting [4], 245 nM.

Regarding “GGGCCCGGAGGAUAUACAUGAGGAUCACCCAUGUACCCGGGCCCUAUUGGGUUUGGGUGUAGAAGGCCGGGCCC”, the “apparent Kd” value under setting [1] turned out to be 15 nM and the “apparent Kd” value under setting [2] is 15.3 nM.

Take “GAUCUGACAGGAUAUACAUGAGGAUCACCCAUGUACGAGCUAGCGAAAGCUAGCUCAGGUAGAAGGGUCAGAUC”: the “apparent Kd” value reads like this: under setting [1], 12.3 nM; under setting [2], 16.4 nM.

As to “CUUCGUUGUAAGGAUAUCCAGACUCUUCCUGUCGGAGAAGGUACAACAUGAGGAUCACCCAUGUUGCUACAUGG”, the “apparent Kd” value runs as follows: under setting [1], 25 nM; under setting [2], 38.7 nM.

On to “UUGCAGUGCGGGUAGGAUAUGUAGGGUGGUACAUGAGGAUCACCCAUGUGUCCACCCUUCUUCCGGCAGAAGGGCCUGUCACUGC”, for which the “apparent Kd” value is, setting by setting: under setting [3], 15.2 nM; under setting [4], 13.5 nM.

As for “AUGGUUGUCGUAGGAUAUGUAGGAUAUUCCUACAUGAGGAUCACCCAUGUUCGCAUGGAAGAAGGACGGAAGGACGAUGACCAA”, the “apparent Kd” value by setting is: under setting [3], 249 nM; under setting [4], 118 nM.

Turning to “UAAGUACAUGAGGAUCACCCAUGUUGGAAUAGAGCAGGAUAUGUGCAGAGGGAAAUAAAAACAGAAGGGCUAAGAA”, the “apparent Kd” value is 45.3 nM under setting [3] and 28.6 nM under setting [4].

Take “AAGCGAGGGACAGGAUAUGCGGCGAAAUUCUCCGCAGAAGGGUCGACAUGAGGAUCACCCAUGUCCUUACGCUCCAAGUAGAGG”: the “apparent Kd” value under setting [3] was determined as 324 nM and the “apparent Kd” value under setting [4] was 467 nM.

As to “AAAAAGUGAGGAUAUACGAAAAAAAAAAAAAAAAAAGGUGAACAUGAGGAUCACCCAUGUAGAAGGCACAAAAA”, the “apparent Kd” value is, setting by setting: under setting [1], 311 nM; under setting [2], 243 nM.

Take “GUAUUAAAGAUCCAUUUAUACAACAUGAGGAUCACCCAUGUGCAGGAUAUCGUGUGUUUUUUAUUCGAGAAGGGCAAAUUCAUU”: the “apparent Kd” value amounted to 37 nM under setting [1] and 85.2 nM under setting [2].

With “GUGUACAGAGGAUAUAUAUGAGCAUGGAAACAUGCAACUUCACAUGAGGAUCACCCAUGUAGAAGGCUGUACAC”, the “apparent Kd” value is, setting by setting: under setting [1], 14.2 nM; under setting [2], 14.3 nM.

As for “AACCACCGCACGGACACGUCGAGUCAGGAUAUACAUGAGGAUCACCCAUGUGAAGGCCGGCUCAUGUAGAAGGGACAGGCGUUG”, the “apparent Kd” value was 11.4 nM under setting [1] and 15.7 nM under setting [2].

Regarding “GUUUUUUGUCAUGUACAUGAGGAACAUGAGGAUCACCCAUGUAGAAGGAAUUUUUUUAAGUUUAGUUAGGAUAUACAUAUAUUA”, the “apparent Kd” value by setting is: under setting [1], 49 nM; under setting [2], 24.7 nM.

“CACGUCUGAGGAUAUCGUUUUUUGUACAUGAGGAUCACCCAUGUCCAAUUUUGUAUAUUACGAGAAGGCAGUGGAA”: the “apparent Kd” value came out at 12.9 nM under setting [1] and 19.7 nM under setting [2].

Turning to “CGCAAGUAUACAUGAGGAUCACCCAUGUUUGAUAGGGUUUUCAGAAGGUACAAUUAGAGAUAGAGUAAGGAUAUGAAAUUUGCG”, the “apparent Kd” value runs as follows: under setting [3], 125 nM; under setting [4], 24.7 nM.

With “UUAAAUCAUGUAGGAUAUGCAUGGCGAAGCUACGCAGAAGGACAUGAGGAUCACCCAUGUUAUAGCGUCUGAGUACAGAUGCAA”, the “apparent Kd” value by setting is: under setting [1], 79.6 nM; under setting [2], 268 nM.

Consider “UGGACCGAGCUGUCGGUUGGCUGGCAGGAUAUGACAUGAGGAUCACCCAUGUGGGAUCUAAAUUGUCAGAAGGGCCGUUCUGGG”, for which the “apparent Kd” value by setting is: under setting [1], 212 nM; under setting [2], 25.4 nM.

As to “UGAUCCCAUGUCAGGAUAUAGAGGCGGUAGCCUGGCUAGAAGGGACAUGAGGAUCACCCAUGUCGGUUCUUGCC”, the “apparent Kd” value was 35.5 nM under setting [1] and 21.3 nM under setting [2].

On to “CCGAAUAUGCAGGAUAUCGUAUCGGAAACGAUACGAGAAGGGCAAACAUGAGGAUCACCCAUGUUCCUUAACGG”, for which the “apparent Kd” value is 18.6 nM under setting [1] and 20.2 nM under setting [2].

Consider “GGUCGUCCCAUUAACAUGAGGAUCACCCAUGUCAAAAGACAUGAGGAUAUGCAUCCUAAUUGGAUGCAGAAGGCAUGGACGACC”, for which the “apparent Kd” value runs as follows: under setting [3], 1060 nM; under setting [4], 87.7 nM.

On to “GAGCGAAAGCUCAAUGUCGAUAGCAGAAGGACAUCCUUAAACAUGAAAACAUGAGGAUCACCCAUGUAGGAUAUGCUAUCGACU”, for which the “apparent Kd” value under setting [1] came out at 7.31 nM and the “apparent Kd” value under setting [2] amounted to 9.1 nM.

On to “UGUUGUAUUACAGGAUAUCUAUAAUUUUUAUUUAGAGAAGGGUAUUCACAUGAGGAUCACCCAUGUAUAUACGAGGAAGUUGUG”, for which the “apparent Kd” value under setting [3] is 43.5 nM and the “apparent Kd” value under setting [4] was 45.8 nM.

For “UGUCGGAGCAGAGGAUAUACAUGAGGAUCACCCAUGUAAUAUGAUCUAGCCUGGAAACAGGCAAUGUAGAAGGCUGCUCCGACA”, the “apparent Kd” value under setting [1] is 92.6 nM and the “apparent Kd” value under setting [2] is 1020 nM.

Consider “GUGUACGGAGGAUAUAUGUGGGCAGCAUACGCUGCAGCUUCACAUGAGGAUCACCCAUGUAGAAGGCUGUACAC”, for which the “apparent Kd” value came to 28.7 nM under setting [1] and 169 nM under setting [2].

As for “CGGUUACAAGGAUAUACAUGAGGAUCACCCAUGUCUCUCCGGGCGGAUCGAUAAUUUUGUAGAAGGUGUAAGGG”, the “apparent Kd” value is, setting by setting: under setting [1], 24.5 nM; under setting [2], 63.7 nM.

For “GGACAUUUACAGAAGGGCAAGUUAGAUCGUGGAUAACACGAUCUGACUUGCAGGAUAUGUUGAACAUGAGGAUCACCCAUGUCC”, the “apparent Kd” value under setting [3] amounted to 12.9 nM and the “apparent Kd” value under setting [4] came to 10.8 nM.

With “GGAUAGGACAGAGGAUAUACGUGCUAGAGAUACUACCAAAAUUUCCUCACAUGAGGAUCACCCAUGUAGAAGGCUGUCCUAUCG”, the “apparent Kd” value by setting is: under setting [1], 180 nM; under setting [2], 143 nM.

In the case of “CCCUCAACAUGAGGAUCACCCAUGUAGGAUAUCGCUAUUGUAAUCAUGAAACAUGAUUACAAUAGCGAGAAGGACAUAUGUAAA”, the “apparent Kd” value is 27.4 nM under setting [1] and 140 nM under setting [2].

For the sequence “AUACUUAAUGAAGGAUAUCUCAGCAUAAACCUGAGAGAAGGUCAUUGUUACAUGAGGAUCACCCAUGUUGUAGUUAAUGGGUAA”, the “apparent Kd” value is, setting by setting: under setting [1], 421 nM; under setting [2], 413 nM.

With “GGUCAUCAAGUCAGGAUAUCGUCUGGUCAAUCAGGCGAGAAGGGACAUGAGGAUCACCCAUGUCGACUCAUCAG”, the “apparent Kd” value worked out at 33.9 nM under setting [1] and 139 nM under setting [2].

For the sequence “CUCAUGUGAGGAUAUGUGAUCUGCCUUCUAUGUAGAUGAUCACAGAAGGCACAUGAGGAUCACCCAUGUAGAUC”, the “apparent Kd” value under setting [1] turned out to be 119 nM and the “apparent Kd” value under setting [2] was determined as 23.4 nM.

By apparent Kd is commonly meant the concentration giving half-maximal binding under the conditions of the assay.
